# Source: PubChem BioAssay
# Sampled rows, rich in hits. Any-hit rate of the full collection: about 3.5%.
# RGS4 block: inhibitors of human RGS4; P49798; HEK293 M3R/RGS4 inducible, Fluo-4 calcium flux; hits give high values; triggered by carbachol at its EC20; B-score at 10 µM; 310,000 compounds, 0.45% hits; AID 463165;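 active = B-score, a plate-corrected calcium signal, over three deviations above library mean, with baseline fluorescence within five deviations of library mean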;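 note: RGS4 expression induced by doxycycline in cells with stable M3 receptor; B-score is computed from the integrated fluorescence ratio over baseline after carbachol; higher B-score means a larger calcium signal and so more RGS4 inhibition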
# Target sequence (P49798 whole entry, looked up): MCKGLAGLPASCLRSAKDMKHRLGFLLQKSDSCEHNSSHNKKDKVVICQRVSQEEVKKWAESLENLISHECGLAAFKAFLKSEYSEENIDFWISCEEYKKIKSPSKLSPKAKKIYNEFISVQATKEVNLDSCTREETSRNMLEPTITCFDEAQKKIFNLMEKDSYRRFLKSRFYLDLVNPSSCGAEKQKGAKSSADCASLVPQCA
# RGS4 pot: RGS4 potentiation or activation; HEK293 M3R/inducible RGS4, carbachol calcium flux Fluo4; hits give low values; B-score at 10 µM; 310,000 compounds, 0.92% hits;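 active = B-score of the integrated calcium signal more than 4 SD below the library mean, with starting fluorescence not abnormally high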;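 note: negative B-score means reduced calcium response which marks RGS4 activation or potentiation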
#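 Also added: carbachol at ECmax as muscarinic agonist stimulus; Assay system: HEK293 cells with stable M3R and inducible RGS4; Timing: overnight RGS4 induction, 30 min dye load 37 °C, 20 min compound RT; Measured by: Fluo4-AM (2 µM) calcium-flux fluorescence, kinetic read.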
# MrgX1 antagonist: human MrgX1 receptor antagonism, primary screen; MRGX1-HEK293 calcium flux, Fluo-4, BAM8-22 antagonism; hits give low values; B-score at 10 µM; 310,000 compounds, 1.3% hits;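 active = calcium-response B-score plate-corrected more than 3 library SD below zero, starting fluorescence within 5 deviations, no agonist response on first addition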;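 note: peak minus trough fluorescence over baseline after final BAM8-22 challenge near maximal dose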
# Target sequence (Q96LB2 whole entry, looked up): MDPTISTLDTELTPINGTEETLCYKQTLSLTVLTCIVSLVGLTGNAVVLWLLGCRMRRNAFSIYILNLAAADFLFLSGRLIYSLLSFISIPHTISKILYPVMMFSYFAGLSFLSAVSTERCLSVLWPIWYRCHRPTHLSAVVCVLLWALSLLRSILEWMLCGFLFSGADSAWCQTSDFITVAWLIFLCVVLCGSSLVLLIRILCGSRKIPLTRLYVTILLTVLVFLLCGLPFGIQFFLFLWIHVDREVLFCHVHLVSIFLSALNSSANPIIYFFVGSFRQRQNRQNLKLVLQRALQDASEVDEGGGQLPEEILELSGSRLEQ
# MrgX1 PAM: human MrgX1 positive allosteric modulation, primary screen; Q96LB2; MrgX1-HEK293, Fluo-4 calcium flux, FDSS; hits give high values; B-score at 10 µM; 310,000 compounds, 0.63% hits;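 active = plate-corrected calcium response at least 3 library SD above typical, normal starting fluorescence, not activating the receptor alone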;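 note: compound read alongside a low EC10 to EC30 dose of BAM8-22 agonist; peak minus trough fluorescence over baseline measured at the second addition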
# MrgX1 agonist: activates human MrgX1 receptor signaling; Q96LB2; MrgX1-HEK293 cells, Fluo-4 calcium fluorescence, agonist mode; hits give high values; B-score at 10 µM; 310,000 compounds, 0.44% hits; AID 588627;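 active = calcium response B-score plate-corrected fluorescence ratio at least 3 library SD, with starting fluorescence B-score inside 5 SD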
#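 Test system: HEK293 cells stably expressing human MrgX1 receptor; amount: 15,000 cells per well; doses: compound delivered in addition one of three; times: overnight plating before 1 h dye loading; detection: Fluo-4 NW calcium-flux fluorescence, kinetic read; read-out basis: B-scored fluorescence response ratio; controls: positive and negative controls per plate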
# MrgX1 ag confirm: confirmation of human MrgX1 receptor agonists. shares compounds with MrgX1 agonist. 600 compounds, 78% hits. AID 602412. activation, % at 10 µM. MrgX1-HEK293, Fluo-4 calcium fluorescence, FDSS;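 active = calcium signal rise, corrected for plate position, at least 3 library SD high, with starting brightness within 5 such deviations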
# HEK293 Ca flux: MrgX1 antagonist counter-screen hit in parental HEK293 cells. shares compounds with MrgX1 antagonist. Fluo-4 calcium fluorescence, FDSS. fluorescence ratio F(max-min)/F0 at 10 µM. 4,000 compounds, 2% hits. AID 624111;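 active = duplicate-averaged calcium fluorescence ratio at least three times the standard deviation of buffer wells, a nonspecific response in parental cells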
# HEK293 Ca counter: counter-screen for MrgX1 allosteric activators: effect in parental HEK293 cells | fluorescence ratio F(max-min)/F0 at 10 µM | AID 624114 | shares compounds with MrgX1 antagonist | parental HEK293 calcium flux, Fluo-4 fluorescence ratio; hits give high values | 4,000 compounds, 0.4% hits;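 active = calcium fluorescence ratio, averaged over duplicates, at least 3 SD of the buffer-well ratio, meaning a nonspecific response in receptor-free cells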;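 note: untransfected parental HEK293 lacking MrgX1 used as counterscreen for MrgX1 allosteric activators; fluorescence change taken during the second addition on a kinetic imager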
# HEK293 Ca cntr2: counter-screen for MrgX1 activators: effect in parental HEK293 cells; fluorescence ratio F(max-min)/F0 at 10 µM; 4,000 compounds, 8.7% hits; AID 624115; Fluo-4 calcium fluorescence (FDSS); hits give high values; shares compounds with MrgX1 antagonist;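 active = calcium fluorescence ratio at least three times the spread of buffer wells, meaning a non-specific response in parental cells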
# Hits are given with their value; 0 = inactive; - = not tested or not shown.
SMILES,RGS4 block,RGS4 pot,MrgX1 antagonist,MrgX1 PAM,MrgX1 agonist,MrgX1 ag confirm,HEK293 Ca flux,HEK293 Ca counter,HEK293 Ca cntr2
COC(CN(C)S(=O)(=O)c1cc2c3c(c1)CCN3C(=O)CC2)OC,0,0,0,0,0,-,-,-,-
CCCCc1cc(=O)oc2cc(C)cc(O)c12,0,0,0,0,0,-,-,-,-
COc1cccc(-c2nc(SC)nc3sc(C(=O)NC(C)(C)C)c(N)c23)c1,0,0,0,0,0,-,-,-,-
COc1ccc(-n2nc(C(=O)N3CCC(N4CCCCC4)CC3)c3c4ccccc4n(C)c3c2=O)cc1,0,0,0,0,0,-,-,-,-
COc1cccc(-c2nnc(NC(=O)c3cccc(F)c3)o2)c1,0,0,0,0,28,686%,0,0,107
COc1ccc(COC(=O)CCc2c[nH]c3ccccc23)cc1F,0,0,0,0,0,-,-,-,-
CC(=O)Nc1ccc(NC(=O)C(C)OC(=O)/C(C#N)=C/c2ccc(N(C)C)cc2)cc1 (stereo not drawn),0,0,0,0,0,-,-,-,-
NC(=Nc1ccc(Br)cc1)c1ccccc1,0,0,0,0,78,288.9%,0,0,47.8
CCn1cc(S(=O)(=O)NCc2ccc(OC)cc2)cn1,0,0,0,0,0,-,-,-,-
NC(=O)CC(NC(=O)c1ccc(Br)cc1)c1ccc(NC2CCCCCCC2)c([N+](=O)[O-])c1 (stereo not drawn),0,0,0,0,0,-,-,-,-
Cc1ccc(S(=O)(=O)/N=C2\C=C(Nc3cccc(C(=O)O)c3)C(=O)c3ccccc32)cc1,0,0,0,0,0,-,-,-,-
CC(C)(C)C(=O)/C=c1\s/c(=C\c2ccc(-c3ccc([N+](=O)[O-])cc3)o2)c(=O)n1CC(=O)NC(N)=O,0,0,0,0,82,464%,0.017,0,89
N#Cc1ccc(-c2ccccc2)nc1SCCN1CCOCC1,0,0,0,0,28,171%,0,0,0
COc1cc(/C=C2\SC(=S)N(NS(=O)(=O)c3ccccc3)C2=O)ccc1O,0,0,0,0,87,375%,0,0,99
Cc1nc2sc(C(c3ccco3)N3CCN(C(c4ccccc4)c4ccccc4)CC3)c(O)n2n1 (stereo not drawn),0,0,0,0,0,-,-,-,-
Cc1onc(-c2ccccc2)c1C(=O)NC(=S)NNC(=O)c1ccccc1O,0,0,0,0,107,714%,0,0,132
COc1cc(-c2cc(OC)c3c(C)oc(C)c3c(=O)c2)ccc1O,0,0,0,0,30,175%,0,0,0
CC1(C)CC(=O)C(C(C2=C(O)CC(C)(C)CC2=O)c2ccc(Cl)c([N+](=O)[O-])c2)C(=O)C1 (stereo not drawn),0,0,0,0,91,0,0,0,0
O=C(CN(c1ccc(F)cc1)S(=O)(=O)c1ccc2c(c1)OCCO2)Nc1cccnc1,0,0,0,0,39.5,0,0,0,0
N=C(N)SCc1ccc(Cl)cc1Cl,0,0,0,0,39,219%,0,0,0
CCCCCn1c(=N)c(S(=O)(=O)c2ccc(Cl)cc2)cc2c(=O)n3cccc(C)c3nc21,0,0,0,0,27,94%,0,0,0
CC(=O)Nc1ccc2nc(NC(=O)C(Cl)(Cl)Cl)sc2c1,0,0,0,0,29,162%,0,0,0
Cc1c(-c2ccc(F)cc2)nc(N)c(C#N)c1-c1ccco1,0,0,0,0,0,-,-,-,-
Clc1cccc(COn2c(-c3ccc(Cl)cc3Cl)nc3ncccc32)c1,0,0,0,0,0,-,-,-,-
COc1ccc2c(c1)CCCN2C(N)=Nc1ccc(Cl)cc1,0,0,0,0,33,0,0,0,0
SMILES,RGS4 block,RGS4 pot,MrgX1 antagonist,MrgX1 PAM,MrgX1 agonist,MrgX1 ag confirm,HEK293 Ca flux,HEK293 Ca counter,HEK293 Ca cntr2
Cc1ccc(/C=C/C(=O)Nc2ccc(S(=O)(=O)Nc3ncccn3)cc2)cc1,0,0,0,0,0,-,-,-,-
C/C(=N\NC(=O)c1cc2ccccc2cc1O)c1ccccn1,0,0,0,0,68,458%,0,0,109
C=C1CCN([C@@H](CC(C)C)C(=O)NCc2ccco2)S(=O)(=O)c2ccccc21,0,0,0,0,0,-,-,-,-
COc1cc(/C=C2\SC(=S)N(NS(=O)(=O)c3ccc(C)cc3)C2=O)ccc1O,0,-7.7,0,0,116,555%,0.38,0,149
Cc1ccc(-c2nn(-c3ccccc3)cc2CSC(=N)N)cc1,0,0,0,0,43,182%,0,0,0
O=C(CCN1CCC(c2ccccc2)C1)c1cccs1 (stereo not drawn),0,0,0,0,44,140%,0,0,0
CSCCCNC(=S)Nc1cccc(S(=O)(=O)NC2=NCCC2)c1,0,0,0,0,0,-,-,-,-
CCCCn1c(=O)[nH]c(=O)c2c1ncn2Cc1ccco1,0,0,0,0,0,-,-,-,-
COc1ccc(Br)cc1S(=O)(=O)Nc1ncn[nH]1,0,0,0,0,0,-,-,-,-
Cc1cc(N2CCC(C)CC2)nc(NCc2ccccc2)n1,0,-7,0,0,46,148%,0,0,0
COc1cc(C(=O)NNC(=S)NC(=O)c2ccccc2C)cc(OC)c1OC,0,0,0,0,120,362%,0,0,89
COc1cc(/C=C2\SC(=S)N(NC(=O)c3ccccc3OC)C2=O)ccc1O,0,0,0,0,0,-,-,-,-
CCOC(=O)c1ccc(NC(=S)NCCc2ccc(OC)c(OC)c2)cc1,0,0,0,0,36,0,0,0,0
Cc1nn(Cc2ccccc2)c2c1C(c1cccc(Cl)c1)C(C#N)=C(N)O2 (stereo not drawn),0,0,0,0,35,174%,0,0,47
O=C(CCc1ccccc1)NNC(=S)NC(=O)c1ccc(Cl)cc1,0,0,0,0,141,696%,0,0,126
COc1cc(C=O)cc(Cl)c1OC(=O)N1CCOCC1,0,0,0,0,0,-,-,-,-
COc1cc(-c2nc3cccc(C)n3c2NCC2CCCO2)ccc1O (stereo not drawn),0,0,0,0,0,-,-,-,-
Nc1ncnc2c1ncn2[C@@H]1O[C@H](CO)[C@@H](O)[C@@H]1O,0,0,0,0,0,-,-,-,-
COc1ccccc1N=C1NC(=O)/C(=C/c2ccc(N(C)C)cc2)S1,0,0,0,0,65,0,0.22,0,128
Cc1ccc(C)c(NC(=O)CN(C)C(=O)c2ccccc2Cc2ccccc2)c1,0,0,0,0,0,-,-,-,-
COC(=O)c1ccc(Cl)cc1N(Cc1c(F)cccc1Cl)S(C)(=O)=O,0,0,0,0,71,290%,0,0,61
